Test [1] can be described thus: reducers of endogenous Her2 protein level, primary screen, SKBR3 breast tumor cells, AlphaScreen, ATP viability (AID 461).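 For Her2 level: lower value means less Her2 protein in the cells.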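 For viability: percent of carrier control wells set as 100% viability.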 The note with it: 18-24 h, measured here: SKBR3 viability, ATP luminescence, at 10 µM. A general note: In Alpha technology, singlet oxygen from a donor bead excites a nearby acceptor bead.
For test [2], the target named is Receptor tyrosine-protein kinase erbB-2 (Homo sapiens) (UniProt P04626). The description is as above. The note with it: 18-24 h, at 10 µM, stronger effect = lower value.
Receptor tyrosine-protein kinase erbB-2 (Homo sapiens), sequence (P04626 whole entry, looked up): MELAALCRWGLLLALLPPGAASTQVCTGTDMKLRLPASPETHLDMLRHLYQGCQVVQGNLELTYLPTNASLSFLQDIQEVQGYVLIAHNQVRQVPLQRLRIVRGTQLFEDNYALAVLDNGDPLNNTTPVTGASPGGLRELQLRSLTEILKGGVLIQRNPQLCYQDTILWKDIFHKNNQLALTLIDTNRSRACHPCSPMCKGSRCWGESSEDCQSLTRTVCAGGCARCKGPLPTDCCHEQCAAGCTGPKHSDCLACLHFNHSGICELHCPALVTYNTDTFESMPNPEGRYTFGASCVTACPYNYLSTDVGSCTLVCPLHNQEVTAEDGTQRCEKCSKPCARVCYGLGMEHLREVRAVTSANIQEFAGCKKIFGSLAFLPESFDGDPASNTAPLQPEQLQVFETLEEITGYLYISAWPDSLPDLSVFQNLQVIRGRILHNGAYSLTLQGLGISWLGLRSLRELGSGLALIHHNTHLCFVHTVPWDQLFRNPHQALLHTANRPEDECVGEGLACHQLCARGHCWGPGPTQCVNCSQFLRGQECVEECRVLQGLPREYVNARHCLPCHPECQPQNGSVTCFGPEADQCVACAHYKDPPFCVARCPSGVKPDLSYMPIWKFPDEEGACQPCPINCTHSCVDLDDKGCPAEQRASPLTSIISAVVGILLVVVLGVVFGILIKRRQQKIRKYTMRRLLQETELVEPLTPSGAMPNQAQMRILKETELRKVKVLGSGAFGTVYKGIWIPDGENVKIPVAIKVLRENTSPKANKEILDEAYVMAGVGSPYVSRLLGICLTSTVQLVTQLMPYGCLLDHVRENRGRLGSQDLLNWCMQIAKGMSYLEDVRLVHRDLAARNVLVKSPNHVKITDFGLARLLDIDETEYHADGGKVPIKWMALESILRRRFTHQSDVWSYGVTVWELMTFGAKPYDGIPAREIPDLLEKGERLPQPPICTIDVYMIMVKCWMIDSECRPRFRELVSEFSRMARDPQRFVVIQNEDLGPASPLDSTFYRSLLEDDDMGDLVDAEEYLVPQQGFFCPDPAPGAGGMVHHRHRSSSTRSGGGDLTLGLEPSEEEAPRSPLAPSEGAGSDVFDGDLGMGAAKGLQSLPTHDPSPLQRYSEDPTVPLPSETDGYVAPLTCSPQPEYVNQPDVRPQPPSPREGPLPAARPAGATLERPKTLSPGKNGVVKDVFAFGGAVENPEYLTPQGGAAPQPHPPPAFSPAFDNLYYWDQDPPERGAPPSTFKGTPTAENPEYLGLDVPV
Test [3] in a line: SK-BR-3 cell growth inhibitors, pilot screen, 24 h, human (AID 572;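 active = viability at or below 10% of carrier control in both of two separate runs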;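 note: compound exposure lasted between 18 and 24 h rather than exactly 24 h; 100% = carrier-treated control wells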). The note with it: SK-BR-3 viability, CellTiter-Glo luminescence, at 10 µM, stronger effect = lower value. Background: Cellular ATP, detected with luciferase, serves as a proxy for viable cell number.
Test [4] can be described thus: HUVEC growth inhibition – cell-based, human, primary screen (AID 575;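 active = viability at or below 30% in both replicate assays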;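 note: 100% = median of untreated cell wells with 0.1% DMSO on each plate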). The note with it: HUVEC proliferation, CellTiter-Glo luminescence, 72 h; at 10 µM; stronger effect = lower value. An outline of the steps: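 Timing: 72 h treatment at 37 °C; material: HUVEC primary cells; technique: CellTiter-Glo luminescence measuring cellular ATP; controls: vehicle and MePR control wells; measure: percent of median DMSO-control luminescence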

Test [5] in a line: growth inhibitors of H69AR lung tumor, primary screen, human, duplicate replicates (AID 580;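 active = viability at or under a set limit in both replicates, limit being median viability minus 3 SD, cut at about 48% in these data, passing the limit was not always enough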;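 note: 100% = mean luminescence of untreated wells and 0% = no signal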). Particulars: H69AR lung tumor cells viability, ATP luminescence, 72 h; at 10 µM; stronger effect = lower value.
Test [6] can be described thus: reversal of MRP1-mediated doxorubicin resistance, pilot screen, H69AR cells, doxorubicin co-treatment (AID 601;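 active = viability loss from added drug above about 55%, and viability with drug at most 40%, in both replicates, limit read from the data, passing the limit was not always enough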). Particulars: CellTiter-Glo, 72 h, at 10 µM; for differential viability (reversal): stronger effect = higher value.
The nature of test [7]: 384-well plate pilot, post-Golgi transport modulator project, inhibition of yeast transport mutant growth (AID 636; in the data active = inhibition above about 31%). The note with it: absorbance 615 nm, about 18 h, stronger effect = higher value.
Test [8] can be described thus: growth suppression of yeast trafficking mutant, preliminary HTS, modulators of trafficking downstream of Golgi apparatus project, 1536-format plate, OD 615 nm (AID 637; in the data active = inhibition above about 30%). Particulars: yeast transport mutant growth, absorbance 615 nm, 18 h; stronger effect = higher value.
Setting [9] is: H69AR cells + 2 uM doxorubicin, measured here: viability with 2 uM doxorubicin, stronger effect = lower value.
[10] abbreviates: H69AR cells, compound alone cytotoxicity.

Calls of active or inactive are those of the source.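 Rule for the calls, unless noted: active = Her2 level under about 52% in both replicate screens, with viability over 70% of control (limit read from the data); inconclusive = Her2 under the limit in one screen only, or viability under 70%; inactive = Her2 level above the set limit.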

Broadly, the viability is a read-out of living cells in per cent, often relative to untreated cells. What is called inhibition is the drop in the measured response relative to a control, in per cent. Regarding `Cc1ccc(NC(=O)C2CCCN2C(=O)Oc2ccccc2)cc1` (stereo not given), the viability in test [1] was 90.5%; in test [3], 90.5% (inactive); in test [4] it was 107% (inactive); in test [5], 91.5% (inactive); in test [6] (setting [9]), 91.9%; in test [6] (setting [10]), 91.5%. Besides, the Her2 level in test [2] is 94.5% (inactive). Besides, the differential viability (reversal) in test [6] (H69AR cells + 2 uM doxorubicin) is -0.415% (inactive). In addition, the inhibition was -6.4% (inactive) in test [7] and -1.64% (inactive) in test [8].

With `Cc1ccccc1NC(=O)CSc1nc(N)c(C#N)c(-c2cccs2)c1C#N`, the viability in test [1] is 115%; in test [3], 115% (inactive); in test [4], 72.3% (inactive); in test [5] it was 30.2% (active); in test [6] (setting [9]), 27.1%; in test [6] (setting [10]), 30.2%. For the same compound, the Her2 level in test [2] is 77% (inactive). Further, the differential viability (reversal) in test [6] (H69AR cells + 2 uM doxorubicin) was 3.09% (inactive). Moreover, the inhibition in test [7] was -9.32% (inactive); in test [8], 6.83% (inactive).

For `CCCCOc1cccc(NC(=O)CSc2nccn2C)c1`, the viability in test [1] was 107%; in test [3], 107% (inactive); in test [4], 99.9% (inactive); in test [5], 85.3% (inactive); in test [6] (setting [9]), 87.3%; in test [6] (setting [10]), 85.3%. For the same compound, the Her2 level in test [2] is 81.5% (inactive). For the same compound, the differential viability (reversal) in test [6] (H69AR cells + 2 uM doxorubicin) is -1.98% (inactive). Further, the inhibition in test [7] is -7.03% (inactive); in test [8], 0.5% (inactive).

For `COCCn1c(SCC(=O)N(C(C)C)C(C)C)nnc1-c1cc2ccccc2cc1O`, the viability in test [1] is 96%; in test [3] it was 96% (inactive); in test [4] it was 106% (inactive); in test [5] it was 88.3% (inactive); in test [6] (setting [9]) it was 88%; in test [6] (setting [10]), 88.3%. Further, the Her2 level in test [2] is 91.5% (inactive). Moreover, the differential viability (reversal) in test [6] (H69AR cells + 2 uM doxorubicin) is 0.38% (inactive). The inhibition in test [7] was -1.3% (inactive); in test [8] it was -5.5% (inactive).

As to `CCOc1ccc2[nH]c(=O)c(CN(Cc3nnnn3CCc3ccccc3)CC3CCCO3)cc2c1` (stereo not given), the viability in test [1] is 78.5%; in test [3] it was 78.5% (inactive); in test [4], 90.6% (inactive); in test [5], 78.7% (inactive); in test [6] (setting [9]), 57.5%; in test [6] (setting [10]) it was 78.7%. In test [2], the Her2 level is 89% (inactive). Further, the differential viability (reversal) in test [6] (H69AR cells + 2 uM doxorubicin) was 21.2% (inactive). For the same compound, the inhibition in test [7] was -5.34% (inactive); in test [8], -11.6% (inactive).

Regarding `COC(=O)c1cccc(NC(=O)NC2CCCN2S(=O)(=O)c2ccc(Cl)cc2)c1` (stereo not given), the viability in test [1] was 83%; in test [3], 83% (inactive); in test [4], 82.6% (inactive); in test [5] it was 94.1% (inactive); in test [6] (setting [9]), 82.7%; in test [6] (setting [10]), 94.1%. The Her2 level in test [2] was 75.5% (inactive). For the same compound, in test [6] (H69AR cells + 2 uM doxorubicin), the differential viability (reversal) was 11.4% (inactive). The figures for the inhibition in test [7] and in test [8] were -4.53% (inactive) and -7.05% (inactive), respectively.

As for `CC(NC(=O)COc1ccccc1)C(=O)NC1=NCCS1` (stereo not given), the viability in test [1] was 89%; in test [3] it was 89% (inactive); in test [4], 88.8% (inactive); in test [5], 94.4% (inactive); in test [6] (setting [9]), 90.8%; in test [6] (setting [10]) it was 94.4%. For the same compound, the Her2 level in test [2] is 124% (inactive). For the same compound, the differential viability (reversal) in test [6] (H69AR cells + 2 uM doxorubicin) is 3.6% (inactive). Besides, the inhibition was -4.36% (inactive) in test [7] and -11.8% (inactive) in test [8].

With `O=S(=O)(Cc1ccccc1)N1CCCCCC1`, the viability in test [1] is 93%; in test [3], 93% (inactive); in test [4] it was 96.1% (inactive); in test [5], 101% (inactive); in test [6] (setting [9]), 98.8%; in test [6] (setting [10]), 101%. The Her2 level in test [2] was 83.5% (inactive). Further, the differential viability (reversal) in test [6] (H69AR cells + 2 uM doxorubicin) was 2.14% (inactive). In addition, the inhibition in test [7] is -5.81% (inactive); in test [8], 2.3% (inactive).

For the compound `O=S(=O)(c1ccccc1)N(Cc1nc(-c2ccccc2)no1)C1CCCCC1`, the viability in test [1] is 88%; in test [3], 88% (inactive); in test [4], 96.1% (inactive); in test [5], 75.5% (inactive); in test [6] (setting [9]), 79.6%; in test [6] (setting [10]), 75.5%. The Her2 level in test [2] is 77% (inactive). Moreover, the differential viability (reversal) in test [6] (H69AR cells + 2 uM doxorubicin) is -4.17% (inactive). Moreover, the inhibition in test [7] is -6.27% (inactive); in test [8] it was -3.33% (inactive).

In the case of `O=c1[nH]c(CN2CCN(Cc3ccccc3)CC2)nc2sc3c(c12)CCC3`, the viability in test [1] is 96%; in test [3], 96% (inactive); in test [4], 98.9% (inactive); in test [5], 87.9% (inactive); in test [6] (setting [9]), 87.3%; in test [6] (setting [10]) it was 87.9%. Besides, in test [2], the Her2 level was 87.5% (inactive). Moreover, the differential viability (reversal) in test [6] (H69AR cells + 2 uM doxorubicin) is 0.67% (inactive). In addition, the figures for the inhibition in test [7] and in test [8] were -4.86% (inactive) and 2.06% (inactive), respectively.

For `COc1ccccc1C(=O)Nc1ccc(S(=O)(=O)N2CCOCC2)cc1`, the viability is 104% in test [1]; 104% (inactive) in test [3]; 92.9% (inactive) in test [4]; 93.2% (inactive) in test [5]; 93.7% in test [6] (setting [9]); 93.2% in test [6] (setting [10]). Also, the Her2 level in test [2] was 104% (inactive). In test [6] (H69AR cells + 2 uM doxorubicin), the differential viability (reversal) was -0.52% (inactive). In addition, the inhibition in test [7] is -2.89% (inactive); in test [8], 4.59% (inactive).

As for `Fc1ccccc1-c1nc(NCCCN2CCOCC2)c2ccccc2n1`, the viability is 94% in test [1]; 94% (inactive) in test [3]; 85.6% (inactive) in test [4]; 72.2% (inactive) in test [5]; 79.9% in test [6] (setting [9]); 72.2% in test [6] (setting [10]). For the same compound, in test [2], the Her2 level is 107% (inactive). In addition, in test [6] (H69AR cells + 2 uM doxorubicin), the differential viability (reversal) was -7.69% (inactive). In addition, the inhibition in test [7] was -0.68% (inactive); in test [8], 9.21% (inactive).

Turning to `CCOc1cc(C2C(C#N)=C(N)OC(C)=C2C(C)=O)cc(Br)c1O` (stereo not given), the viability in test [1] was 114%; in test [3] it was 114% (inactive); in test [4], 120% (inactive); in test [5] it was 90.3% (inactive); in test [6] (setting [9]), 84.2%; in test [6] (setting [10]), 90.3%. The Her2 level in test [2] was 91% (inactive). In test [6] (H69AR cells + 2 uM doxorubicin), the differential viability (reversal) is 6.05% (inactive). Besides, the inhibition is -5.95% (inactive) in test [7] and -6.83% (inactive) in test [8].

For the compound `COc1cccc(-c2nc(CS(=O)CC(=O)NCCCOC(C)C)c(C)o2)c1` (stereo not given), the viability in test [1] is 102%; in test [3], 102% (inactive); in test [4], 118% (inactive); in test [5] it was 101% (inactive); in test [6] (setting [9]), 95.1%; in test [6] (setting [10]), 101%. For the same compound, the Her2 level in test [2] was 108% (inactive). The differential viability (reversal) in test [6] (H69AR cells + 2 uM doxorubicin) was 6.34% (inactive). Besides, the inhibition is -1.6% (inactive) in test [7] and -6.94% (inactive) in test [8].

In the case of `COCCCNC(=O)CCc1nc(-c2ccccc2Cl)no1`, the viability in test [1] is 102%; in test [3], 102% (inactive); in test [4] it was 103% (inactive); in test [5], 93.3% (inactive); in test [6] (setting [9]), 94.1%; in test [6] (setting [10]) it was 93.3%. Besides, the Her2 level in test [2] was 95% (inactive). Also, the differential viability (reversal) in test [6] (H69AR cells + 2 uM doxorubicin) is -0.855% (inactive). The inhibition in test [7] is 0.39% (inactive); in test [8], 6.39% (inactive).

As to `CC(C)N(C(=O)CSc1nnc(NC(=O)C2CCC2)s1)C(C)C`, the viability in test [1] was 82.5%; in test [3] it was 82.5% (inactive); in test [4], 90.4% (inactive); in test [5], 92.9% (inactive); in test [6] (setting [9]) it was 89%; in test [6] (setting [10]), 92.9%. The Her2 level in test [2] was 90.5% (inactive). For the same compound, the differential viability (reversal) in test [6] (H69AR cells + 2 uM doxorubicin) is 3.82% (inactive). Also, the inhibition in test [7] was -1.47% (inactive); in test [8], -2.42% (inactive).

For the origin of these results see PubChem BioAssay.
